According to ChEMBL document CHEMBL5154634, “A Modular Synthetic Route Involving N-Aryl-2-nitrosoaniline Intermediates Leads to a New Series of 3-Substituted Halogenated Phenazine Antibacterial Agents” (J Med Chem, 2021):
≈ marks a conversion by molar mass, not a printed value. Calls of active or inactive are those of the source. The rule behind the calls is not given here.

How the values were obtained:
Staphylococcus aureus [1] = experiment: Bactericidal activity against methicillin-resistant Staphylococcus aureus BAA-1707 planktonic cells assessed as planktonic eradication incubated for 24 hrs followed by incubation for overnight in fresh medium by Calgary biofilm device assay; assay type: functional
Procedure, shortened: (§1)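 Calgary biofilm device. Biofilms grown 24 h at 37 °C in TSB with 0.5% glucose, then challenged 24 h with twofold compound dilutions. 20 μL of challenge medium transferred into fresh TSB with 0.5% glucose and incubated overnight at 37 °C. MBC is the concentration with no visible turbidity. At least three independent experiments.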

Enterococcus faecalis [2] = experiment: Antibacterial activity against Enterococcus faecalis OG1RF ATCC 47077 assessed as bacterial growth inhibition incubated for 16 hrs by broth microdilution susceptibility test; assay type: functional
Enterococcus faecium [3] = experiment: Bactericidal activity against methicillin-resistant vancomycin-resistant Enterococcus faecium ATCC 700221 planktonic cells assessed as planktonic eradication incubated for 24 hrs followed by incubation for overnight in fresh medium by Calgary biofilm device assay; assay type: functional; procedure, shortened: as §1
Staphylococcus aureus [4] = experiment: Antibiofilm activity against methicillin-resistant Staphylococcus aureus BAA-1707 biofilms assessed as biofilm eradication incubated for 24 hrs followed by incubation for 24 hrs in fresh medium by Calgary biofilm device assay; assay type: functional
Procedure, shortened: (§2)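 Calgary biofilm device. Mid-log culture diluted 1000-fold in TSB with 0.5% glucose; biofilms grown on pegs 24 h at 37 °C. Pegs washed and challenged with twofold compound dilutions for 24 h at 37 °C, then moved to fresh medium for 24 h. MBEC is the lowest concentration leaving wells non-turbid. At least three independent experiments.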

Enterococcus faecalis [5] = experiment: Bactericidal activity against […] Enterococcus faecalis OG1RF ATCC 47077 planktonic cells assessed as planktonic eradication incubated for 24 hrs followed by incubation for overnight in fresh medium by Calgary biofilm device assay; assay type: functional
Procedure, shortened: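 Calgary biofilm device in BHI. Biofilms grown 24 h at 37 °C and challenged 24 h with twofold compound dilutions. Challenge medium subcultured 1:10 into fresh BHI overnight at 37 °C. MBC is the concentration with no turbidity. At least three independent experiments.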

[6] = tested on: Staphylococcus epidermidis; experiment: Antibiofilm activity against methicillin-resistant Staphylococcus epidermidis ATCC 35984 biofilms assessed as biofilm eradication incubated for 24 hrs followed by incubation for 24 hrs in fresh medium by Calgary biofilm device assay; assay type: functional; procedure, shortened: as §2
Erythrocyte = experiment: Hemolytic activity against human RBC at 200 uM measured after 1 hr; assay type: toxicity, cell-based
Procedure, shortened: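 2% hRBCs exposed to compound at 200 μM final, added from DMSO stock, for 1 h at 37 °C. Supernatant OD read at 405 nm. Hemolysis normalized between DMSO (0%) and Triton X (100%); three independent experiments.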

Enterococcus faecalis [7] = experiment: Antibiofilm activity against Enterococcus faecalis OG1RF ATCC 47077 biofilms assessed as biofilm eradication incubated for 24 hrs followed by incubation for 24 hrs in fresh medium by Calgary biofilm device assay; assay type: functional
Procedure, shortened: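 Calgary biofilm device. Biofilms grown 24 h at 37 °C in BHI from mid-log culture diluted 1000-fold. Pegs washed and then challenged 24 h with twofold serial dilutions. Pegs moved to fresh BHI for 24 h recovery. MBEC = lowest concentration leaving no turbidity; at least three independent experiments.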

Staphylococcus aureus [8] = experiment: Antibacterial activity against methicillin-resistant Staphylococcus aureus BAA-44 assessed as bacterial growth inhibition incubated for 16 hrs by broth microdilution susceptibility test; assay type: functional
Procedure, shortened: (§3)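 CLSI broth microdilution with 11 twofold dilutions (0.05–50 μM). Medium was LB for the staphylococci and BHI for VRE 700221. About 10^5 cells per well from a log-phase culture. […] DMSO vehicle up to 0.5% v/v. At least three independent experiments.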

Enterococcus faecium [9] = experiment: Antibiofilm activity against methicillin-resistant vancomycin-resistant Enterococcus faecium ATCC 700221 biofilms assessed as biofilm eradication incubated for 24 hrs followed by incubation for 24 hrs in fresh medium by Calgary biofilm device assay; assay type: functional; procedure, shortened: as §2
Staphylococcus aureus [10] = experiment: Antibacterial activity against methicillin-resistant Staphylococcus aureus BAA-1707 assessed as bacterial growth inhibition incubated for 16 hrs by broth microdilution susceptibility test; assay type: functional
Procedure, shortened: (§4)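 CLSI broth microdilution with 11 twofold dilutions (0.05–50 μM). About 10^5 cells per well from a log-phase culture. DMSO vehicle up to 0.5% v/v. At least three independent experiments.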

Enterococcus faecium [11] = experiment: Antibacterial activity against vancomycin-resistant Enterococcus faecium ATCC 700221 assessed as bacterial growth inhibition incubated for 16 hrs by broth microdilution susceptibility test; assay type: functional; procedure, shortened: as §3
[12] = tested on: Staphylococcus epidermidis; experiment: Antibacterial activity against methicillin-resistant Staphylococcus epidermidis ATCC 35984 assessed as bacterial growth inhibition incubated for 16 hrs by broth microdilution susceptibility test; assay type: functional; procedure, shortened: as §4
[13] = Dissociation constant, pKa of the compound at 125 uM by UV-vis spectrophotometric analysis; assay type: physicochemical
Procedure, shortened: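 Compound at 125 μM final in phosphate buffers (KH₂PO₄/Na₂HPO₄) in 1:1 water/methanol, pH 4.07–9.66; ammonium hydroxide added for pH above 9.80. UV-vis scans 200–800 nm to find λmax of phenol and phenolate forms. Absorbance at each λmax plotted against pH.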

[14] = tested on: Mycobacterium tuberculosis; experiment: Antibacterial activity against Mycobacterium tuberculosis H37Ra ATCC 25177 assessed as bacterial growth inhibition incubated for 7 days by absorbance based analysis; assay type: functional; details: H37Ra ATCC 25177, 168 h, time 7 day
Procedure, shortened: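 H37Ra grown 2 weeks in Middlebrook 7H9, then diluted to OD600 0.01. Compounds added in twofold dilutions, final 0.024–50 μM, with 0.5% DMSO and streptomycin as positive control. Incubated 7 days at 37 °C. MIC is the lowest concentration with no growth, with OD600 recorded. At least three independent experiments.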

HepG2 = experiment: Cytotoxicity against human HepG2 cells assessed as reduction in cell viability […] by Alamar blue assay; assay type: toxicity, cell-based
J774 = experiment: Cytotoxicity against mouse J774 cells assessed as reduction in cell viability […] by Alamar blue assay; assay type: toxicity, cell-based
HeLa = experiment: Cytotoxicity against human HeLa cells assessed as reduction in cell viability incubated for 24 hrs by LDH release assay; assay type: toxicity, cell-based
Procedure, shortened: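 HeLa cells in DMEM with 10% FBS, treated at 70–80% confluence with 25, 50 and 100 μM for 24 h. LDH in supernatant measured by 30 min reaction at room temperature, then stop solution and absorbance at 490 nm. Controls: 2% Triton X-100 (maximum), medium only, DMSO vehicle. Three independent experiments.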

[15] = tested on: Mycobacterium tuberculosis; experiment: Antibacterial activity against Mycobacterium tuberculosis CDC1551 assessed as bacterial growth inhibition incubated for 5 days by luminescence based analysis; assay type: functional; details: CDC1551, 120 h, time 5 day
Procedure, shortened: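 Bioluminescent Mtb-lux CDC1551 reporter grown in Middlebrook 7H9 with 0.05% Tween 80, 10% OADC and kanamycin to OD600 0.4–0.8, then diluted to OD600 0.02. Added to twofold drug dilutions (0.003–200 μM). Incubated 5 days at 37 °C, 5% CO2. Luminescence read against 1% DMSO and 10 μM rifampicin controls to give % growth inhibition. MIC taken from a modified Gompertz fit.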

Staphylococcus aureus [16] = experiment: Antibacterial activity against methicillin-resistant Staphylococcus aureus 156 assessed as bacterial growth inhibition; assay type: functional
Staphylococcus aureus [17] = experiment: Antibacterial activity against methicillin-resistant Staphylococcus aureus clinical isolate 2 assessed as bacterial growth inhibition; assay type: functional
Staphylococcus aureus [18] = experiment: Antibacterial activity against methicillin-resistant Staphylococcus aureus 147 assessed as bacterial growth inhibition; assay type: functional
Staphylococcus aureus [19] = experiment: Antibacterial activity against methicillin-resistant Staphylococcus aureus clinical isolate 1 assessed as bacterial growth inhibition; assay type: functional
[20] = Binding affinity to Fe2+ assessed as compound-Fe2+ complex formation by UV-vis spectroscopy
Staphylococcus aureus [21] = experiment: Antibacterial activity against methicillin-resistant Staphylococcus aureus 138 assessed as bacterial growth inhibition; assay type: functional
Staphylococcus aureus [22] = experiment: Antibacterial activity against methicillin-resistant Staphylococcus aureus 129 assessed as bacterial growth inhibition; assay type: functional
[23] = tested on: Staphylococcus epidermidis; experiment: Bactericidal activity against methicillin-resistant Staphylococcus epidermidis ATCC 35984 planktonic cells assessed as planktonic eradication incubated for 24 hrs followed by incubation for overnight in fresh medium by Calgary biofilm device assay; assay type: functional; procedure, shortened: as §1
Staphylococcus aureus [24] = experiment: Antibiofilm activity against methicillin-resistant Staphylococcus aureus BAA-44 biofilms assessed as biofilm eradication incubated for 24 hrs followed by incubation for 24 hrs in fresh medium by Calgary biofilm device assay; assay type: functional; procedure, shortened: as §2

Structure (SMILES)	MBC (Staphylococcus aureus [1])	MIC (Enterococcus faecalis [2])	MBC (Enterococcus faecium [3])	MBEC (Staphylococcus aureus [4])	MBC (Enterococcus faecalis [5])	Activity (Erythrocyte)	MBEC (Enterococcus faecalis [7])	MIC (Staphylococcus aureus [8])	MBEC (Enterococcus faecium [9])	MIC (Staphylococcus aureus [10])	MIC (Enterococcus faecium [11])	MIC [12]	pKa at 125 µM [13]	MIC [14]	IC50 (HepG2)	IC50 (J774)	IC50 (HeLa)	MIC [15]	MBC [23]	other results
c1ccc(CN(CCN(Cc2ccccn2)Cc2ccccn2)Cc2ccccn2)nc1	250 µM (≈ 106 µg/mL)	46.9 µM (≈ 19.9 µg/mL)	188 µM (≈ 79.8 µg/mL)	>2000 µM	500 µM (≈ 212 µg/mL)	<= 1%	>2000 µM	46.9 µM (≈ 19.9 µg/mL)	>2000 µM	46.9 µM (≈ 19.9 µg/mL)	–	–	–	–	–	–	–	–	–	MBEC [6]: >2000 µM
COCCOCCOCCOCCSc1c(Br)c(O)c2nc3cccc(C)c3nc2c1Br	–	–	–	–	–	–	–	–	–	–	3.13 µM (≈ 1.85 µg/mL)	2.35 µM (≈ 1.39 µg/mL)	7.93	–	–	–	–	–	–	–
Oc1cc(Cl)cc2nc3c(Cl)cc(Cl)cc3nc12	18.8 µM (≈ 5.63 µg/mL)	9.38 µM (≈ 2.81 µg/mL)	–	75 µM	–	<= 1%	–	0.3 µM (≈ 0.0899 µg/mL)	–	–	–	–	6.89	3.13 µM (≈ 0.938 µg/mL)	> 200 µM	> 200 µM	> 100 µM	2.31 µM (≈ 0.692 µg/mL)	–	–
Cc1c(Br)ccc2nc3c(O)c(Br)c(Cl)c(Br)c3nc12	75 µM (≈ 36.1 µg/mL)	0.05 µM (≈ 0.0241 µg/mL)	2.35 µM (≈ 1.13 µg/mL)	75 µM	1.56 µM (≈ 0.751 µg/mL)	27%	0.78 µM	–	0.2 µM	0.59 µM (≈ 0.284 µg/mL)	≤ 0.05 µM	0.1 µM (≈ 0.0481 µg/mL)	–	–	> 200 µM	> 200 µM	–	0.88 µM (≈ 0.424 µg/mL)	–	–
COc1cccc(OC)c1C(=O)N[C@@H]1C(=O)N2[C@@H]1SC(C)(C)[C@@H]2C(=O)O [METHICILLIN]	–	–	–	–	–	–	–	–	–	–	–	–	–	–	–	–	–	–	–	MIC (Staphylococcus aureus [16]): ≥ 37.5 µM; MIC (Staphylococcus aureus [17]): ≥ 37.5 µM; MIC (Staphylococcus aureus [18]): ≥ 37.5 µM; MIC (Staphylococcus aureus [19]): ≥ 37.5 µM
Cc1c(Br)ccc2nc3c(O)cc(Cl)cc3nc12	18.8 µM (≈ 6.08 µg/mL)	2.35 µM (≈ 0.76 µg/mL)	–	[…]	–	<= 1%	–	0.3 µM (≈ 0.0971 µg/mL)	–	–	–	0.78 µM (≈ 0.252 µg/mL)	–	6.25 µM (≈ 2.02 µg/mL)	> 200 µM	> 200 µM	> 100 µM	3.27 µM (≈ 1.06 µg/mL)	–	–
Oc1cc(Cl)cc2nc3ccccc3nc12	–	–	–	–	–	–	–	–	–	25 µM (≈ 5.77 µg/mL)	> 50 µM	18.8 µM (≈ 4.34 µg/mL)	8.04	–	–	–	–	–	–	Activity [20]: Active
CCSc1c(Br)c(O)c2nc3cccc(C)c3nc2c1Br	50 µM (≈ 21.4 µg/mL)	0.78 µM (≈ 0.334 µg/mL)	–	200 µM	–	5.7%	–	0.3 µM (≈ 0.128 µg/mL)	3.13 µM	–	–	–	7.88	–	> 200 µM	> 100 µM	–	1.69 µM (≈ 0.724 µg/mL)	12.5 µM (≈ 5.35 µg/mL)	MIC (Staphylococcus aureus [21]): 0.31 µM (≈ 0.133 µg/mL); MIC (Staphylococcus aureus [16]): 0.31 µM (≈ 0.133 µg/mL); MIC (Staphylococcus aureus [22]): 0.31 µM (≈ 0.133 µg/mL); MIC (Staphylococcus aureus [17]): 0.31 µM (≈ 0.133 µg/mL); MIC (Staphylococcus aureus [18]): 0.31 µM (≈ 0.133 µg/mL); MIC (Staphylococcus aureus [19]): 0.31 µM (≈ 0.133 µg/mL)
CN[C@H](CC(C)C)C(=O)N[C@H]1C(=O)N[C@@H](CC(N)=O)C(=O)N[C@H]2C(=O)N[C@H]3C(=O)N[C@H](C(=O)N[C@H](C(=O)O)c4cc(O)cc(O)c4-c4cc3ccc4O)[C@H](O)c3ccc(c(Cl)c3)Oc3cc2cc(c3O[C@@H]2O[C@H](CO)[C@@H](O)[C@H](O)[C@H]2O[C@H]2C[C@](C)(N)[C@H](O)[C@H](C)O2)Oc2ccc(cc2Cl)[C@H]1O [VANCOMYCIN]	–	–	750 µM (≈ 1090 µg/mL)	–	11.7 µM (≈ 17 µg/mL)	–	>2000 µM	–	>2000 µM	–	–	–	–	–	–	–	–	–	2 µM (≈ 2.9 µg/mL)	MBEC [6]: >2000 µM; MBEC (Staphylococcus aureus [24]): >2000 µM
Oc1c(Br)c(Cl)c(Br)c2nc3c(Oc4ccccc4)cccc3nc12	[…]	0.78 µM (≈ 0.375 µg/mL)	0.78 µM (≈ 0.375 µg/mL)	1.56 µM	–	2.6%	75 µM	0.1 µM (≈ 0.0481 µg/mL)	0.39 µM	–	0.15 µM (≈ 0.0721 µg/mL)	0.2 µM (≈ 0.0961 µg/mL)	–	3.13 µM (≈ 1.5 µg/mL)	> 200 µM	> 200 µM	> 100 µM	3.01 µM (≈ 1.45 µg/mL)	1.56 µM (≈ 0.75 µg/mL)	–
